Assay results: ChEMBL document CHEMBL1135463 (J Med Chem, 2002)
In brackets after ≈: the same amount, converted by molar mass. Activity calls are given as the source filed them. The calls are words filed in the database; no cut-off is given here.

Columns and labels:
[1] = In vitro growth inhibition of NCI-H460 (human non-small cell lung carcinoma) cell line.; type: functional
SF-268 (Homo sapiens) = test: The concentration causing 50% reduction in the net protein increase (cell growth inhibition, GI50) against central nervous system (CNS) SF-268 cells
DU-145 [2] = test: In vitro growth inhibition of DU-145 (human prostate carcinoma) cell line.; type: functional
KM-20L2 [3] = test: In vitro growth inhibition of KM20L2 cell line.; type: functional; conditions: Homo sapiens
BXPC-3 [4] = test: In vitro growth inhibition of BXPC-3 (human pancreatic adenocarcinoma) cell line.; type: functional
P388 [5] = test: In vitro inhibition of P388 (murine leukemia) cell proliferation.; type: functional; conditions: Mus musculus, read-out: ED50 (the source's name)
MCF7 = test: Cell growth inhibition of breast MCF-7 cells, expressed as 50% reduction in the net protein increase; type: functional; conditions: Homo sapiens
SF-268 [6] = test: In vitro growth inhibition of central nervous system SF-268 cell line.; type: functional; conditions: Homo sapiens
DU-145 [7] = test: Cell growth inhibition of prostate DU-145 cells, expressed as 50% reduction in the net protein increase; type: functional; conditions: Homo sapiens
Outline: (§1)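 Human tumour lines kept in 5% FBS/RPMI-1640, plated and incubated 24 h before compound dilutions were added. Exposure 48 h, then TCA fixation, washing and sulforhodamine B staining, with optical density read on a plate reader. GI50 is the concentration giving a 50% reduction in net protein increase, calculated from the OD data.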

Tubulin (Bos taurus) [8] = target: T1, Tubulin (Bos taurus) (UniProt Q6B856+Q862L2+Q862F3); test: Inhibition of radiolabeled [3H]colchicine binding to tubulin at a concentration of 5 uM of the compound; type: protein assay
Outline: (§2)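 [3H]colchicine 5.0 µM incubated with tubulin 1.0 µM plus inhibitor at the stated level, 10 min at 37 °C, then colchicine binding measured. Reported as percent inhibition.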

Tubulin [9] = target: T2, Tubulin (Bos taurus, UniProt Q6B856+Q862L2+Q862F3); test: (§3) Inhibition of tubulin polymerization reported as IC50; type: functional
Outline: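 Tubulin at 10 µM with a range of drug concentrations. Extent of assembly read after 20 min at 30 °C. IC50 taken from the concentration needed to halve assembly.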

Tubulin (Bos taurus) [10] = target: T1, Tubulin (Bos taurus); test: Inhibition of radiolabeled [3H]colchicine binding to tubulin at a concentration of 2 uM of the compound; type: protein assay; outline: as §2
BXPC-3 [11] = test: Cell growth inhibition against pancreatic BXPC-3 cells, 50% reduction in the net protein increase; type: functional; conditions: Homo sapiens; outline: as §1
P388 [12] = test: Evaluated for cell growth inhibition of the mouse leukemia P388 cells in 10% horse serum/Fisher media; type: functional; conditions: read-out: ED50 (the source's name)
Outline: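 Murine P388 leukaemia cells grown in 10% horse serum/Fisher medium, incubated 24 h, then compound dilutions added. After 48 h, cells counted on a Coulter Z1 particle counter and the ED50 for growth inhibition calculated.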

NCI-H460 = test: Cell growth inhibition of lung-NSC NCI-H460 cells, expressed as 50% reduction in the net protein increase; type: functional; conditions: Homo sapiens; outline: as §1
SF-268 [13] = test: Cell growth inhibition of central nervous system (CNS) SF-268 cells, expressed as 50% reduction in the net protein increase; type: functional; conditions: Homo sapiens; outline: as §1
KM-20L2 [14] = test: Cell growth inhibition of colon KM20L2 cells, expressed as 50% reduction in the net protein increase; type: functional; conditions: Homo sapiens; outline: as §1
Neisseria gonorrhoeae [15] = test: The minimum inhibitory concentration (MIC) that inhibits all visible growth of the Neisseria gonorrhoeae (bacteria); value may ranges from (32 - 64); type: functional
Outline: (§4)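 Broth microdilution following NCCLS reference methods (M7-A4 for aerobic bacteria, the yeast broth dilution standard for fungi). MIC is the lowest compound concentration giving optically clear wells, with no visible growth of the test organism.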

[16] = test system: Stenotrophomonas maltophilia; test: The minimum inhibitory concentration (MIC) that inhibits all visible growth of the Stenotrophomonas maltophilia (bacteria) at 64 ug/mL; NI is no inhibition; type: functional, organism-based; outline: as §4
Enterobacter cloacae = test: The minimum inhibitory concentration (MIC) that inhibits all visible growth of the Enterobacter cloacae (bacteria) at 64 ug/mL; NI is no inhibition; type: functional, organism-based; outline: as §4
Micrococcus luteus [17] = test: the minimum inhibitory concentration (MIC) that inhibits all visible growth of the Micrococcus luteus (bacteria) at 64 ug/mL; NI is no inhibition; type: functional, organism-based; outline: as §4
Escherichia coli = test: The minimum inhibitory concentration (MIC) that inhibits all visible growth of the Escherichia coli (bacteria) at 64 ug/mL; NI is no inhibition; type: functional, organism-based; outline: as §4
Streptococcus pneumoniae = test: The minimum inhibitory concentration (MIC) that inhibits all visible growth of the Streptococcus pneumoniae (bacteria); type: functional; outline: as §4
Enterococcus faecalis [18] = test: The minimum inhibitory concentration (MIC) that inhibits all visible growth of the Enterococcus faecalis (bacteria) at 64 ug/mL; NI is no inhibition; type: functional, organism-based; outline: as §4
Staphylococcus aureus [19] = test: The minimum inhibitory concentration (MIC) that inhibits all visible growth of the Staphylococcus aureus (bacteria) at 64 ug/mL; NI is no inhibition; type: functional, organism-based; outline: as §4
Cryptococcus neoformans [20] = test: Minimum inhibitory concentration (MIC) that inhibits all visible growth of the Cryptococcus neoformans (fungus) at 64 ug/mL; NI is no inhibition; type: functional, organism-based; outline: as §4
Candida albicans [21] = test: The minimum inhibitory concentration (MIC) that inhibits all visible growth of the Candida albicans (fungus) at 64 ug/mL; NI is no inhibition; type: functional, organism-based; outline: as §4
Enterococcus faecalis [22] = test: the minimum inhibitory concentration (MIC) that inhibits all visible growth of the Enterococcus faecalis (bacteria) at 64 ug/mL; NI is no inhibition; type: functional, organism-based; outline: as §4
Neisseria gonorrhoeae [23] = test: The minimum inhibitory concentration (MIC) that inhibits all visible growth of the Neisseria gonorrhoeae (bacteria); type: functional; outline: as §4
Staphylococcus aureus [24] = test: The minimum inhibitory concentration (MIC) that inhibits all visible growth of the Staphylococcus aureus (bacteria); type: functional; outline: as §4
Enterococcus faecalis [25] = test: the minimum inhibitory concentration (MIC) that inhibits all visible growth of the Enterococcus faecalis (bacteria); type: functional; outline: as §4
Cryptococcus neoformans [26] = test: Minimum inhibitory concentration (MIC) that inhibits all visible growth of the Cryptococcus neoformans (fungus).; type: functional; outline: as §4
Micrococcus luteus [27] = test: the minimum inhibitory concentration (MIC) that inhibits all visible growth of the Micrococcus luteus (bacteria); type: functional; outline: as §4
Candida albicans [28] = test: The minimum inhibitory concentration (MIC) that inhibits all visible growth of the Candida albicans (fungus); type: functional; outline: as §4
Tubulin [29] = target: T2, Tubulin; test: as §3; type: functional; remark: listed apart in the source
Micrococcus luteus [30] = test: The minimum inhibitory concentration (MIC) that inhibits all visible growth of the Micrococcus luteus (bacteria) at 64 ug/mL; NI is no inhibition; type: functional, organism-based; outline: as §4

Structure (SMILES)	GI50 (DU-145 [2]) [µg/mL]	GI50 (BXPC-3 [4]) [µg/mL]	EC50 (P388 [5]) [µg/mL]	GI50 (MCF7) [µg/mL]	MIC (Streptococcus pneumoniae) [µg/mL]	GI50 [1] [µg/mL]	GI50 (KM-20L2 [3]) [µg/mL]	GI50 (SF-268 [6]) [µg/mL]	other results
COc1cc(/C=C/c2ccc(O)cc2)cc(OC)c1 [PTEROSTILBENE]	2.7 (≈ 10.5 µM)	6.5 (≈ 25.4 µM)	4.87 (≈ 19 µM)	2.3 (≈ 8.97 µM)		2.7 (≈ 10.5 µM)	3.4 (≈ 13.3 µM)		GI50 (SF-268 (Homo sapiens)): 4.3 µg/mL (≈ 16.8 µM)
COc1ccc(/C=C\c2cc(OC)cc(OC)c2)cc1 [8Z-3,4',5-TRIMETHOXYSTILBENE]									GI50 (DU-145 [7]): 0.0054 µg/mL (≈ 0.02 µM); inhibition (Tubulin (Bos taurus) [8]): 95%; IC50 (Tubulin [9]): 1.8 µM; inhibition (Tubulin (Bos taurus) [10]): 88%; GI50 (BXPC-3 [11]): 0.0034 µg/mL (≈ 0.0126 µM); EC50 (P388 [12]): 0.0262 µg/mL (≈ 0.0969 µM); GI50 (NCI-H460): 0.0028 µg/mL (≈ 0.0104 µM); GI50 (SF-268 [13]): 0.0044 µg/mL (≈ 0.0163 µM)
COc1ccc(C(=O)c2cc(OC)c(OC)c(OC)c2)cc1O [PHENSTATIN]									inhibition (Tubulin (Bos taurus) [8]): 85%; IC50 (Tubulin [9]): 1.1 µM; inhibition (Tubulin (Bos taurus) [10]): 73%; EC50 (P388 [12]): 0.0033 µg/mL (≈ 0.0104 µM); GI50 (NCI-H460): 0.0057 µg/mL (≈ 0.0179 µM); GI50 (SF-268 [13]): 0.052 µg/mL (≈ 0.163 µM); GI50 (KM-20L2 [14]): 0.04 µg/mL (≈ 0.126 µM)
COc1cc(/C=C\c2ccc(O)cc2)cc(OC)c1	2.3 (≈ 8.97 µM)	12.6 (≈ 49.2 µM)	2.95 (≈ 11.5 µM)	3 (≈ 11.7 µM)	16 (≈ 62.4 µM)	2.8 (≈ 10.9 µM)	11.9 (≈ 46.4 µM)	2.2 (≈ 8.58 µM)	MIC (Neisseria gonorrhoeae [23]): 8 µg/mL (≈ 31.2 µM); MIC (Staphylococcus aureus [24]): 32 µg/mL (≈ 125 µM); MIC (Enterococcus faecalis [25]): 32 µg/mL (≈ 125 µM); MIC (Cryptococcus neoformans [26]): 16 µg/mL (≈ 62.4 µM); MIC (Micrococcus luteus [27]): 8 µg/mL (≈ 31.2 µM); MIC (Candida albicans [28]): 64 µg/mL (≈ 250 µM); IC50 (Tubulin [29]): 29 µM
COc1ccc(/C=C/c2cc(O)cc(OC)c2)cc1			31.5 (≈ 123 µM)						MIC (Micrococcus luteus [27]): 16 µg/mL (≈ 62.4 µM)
COc1ccc(/C=C/c2cc(O)cc(O)c2)cc1 [RESVERATROL 4'-METHYL ETHER]	2.7 (≈ 11.1 µM)	6.3 (≈ 26 µM)	28.9 (≈ 119 µM)	3.4 (≈ 14 µM)		6.8 (≈ 28.1 µM)	3.8 (≈ 15.7 µM)	3.1 (≈ 12.8 µM)	

Further lines, with some results ahead:

GI50 (DU-145 [2]) [µg/mL]	GI50 (BXPC-3 [4]) [µg/mL]	EC50 (P388 [5]) [µg/mL]	GI50 (MCF7) [µg/mL]	MIC (Streptococcus pneumoniae) [µg/mL]	Structure (SMILES)	GI50 [1] [µg/mL]	GI50 (KM-20L2 [3]) [µg/mL]	GI50 (SF-268 [6]) [µg/mL]	other results
15 (≈ 61.4 µM)	21.2 (≈ 86.8 µM)	17.8 (≈ 72.9 µM)	21.7 (≈ 88.8 µM)		COc1ccc(C(=O)c2cc(O)cc(O)c2)cc1	16.6 (≈ 68 µM)	24.5 (≈ 100 µM)	24.5 (≈ 100 µM)	
10.2 (≈ 44.7 µM)	15.5 (≈ 67.9 µM)	24.4 (≈ 107 µM)	14.8 (≈ 64.8 µM)		Oc1ccc(/C=C\c2cc(O)cc(O)c2)cc1 [CIS-RESVERATROL]	13.2 (≈ 57.8 µM)	22 (≈ 96.4 µM)	5 (≈ 21.9 µM)	
4.1 (≈ 15.9 µM)	4 (≈ 15.5 µM)	24.8 (≈ 96 µM)	2.2 (≈ 8.52 µM)	64 (≈ 248 µM)	COc1cc(OC)cc(C(=O)c2ccc(O)cc2)c1	3 (≈ 11.6 µM)	3.6 (≈ 13.9 µM)	3.8 (≈ 14.7 µM)	MIC (Neisseria gonorrhoeae [15]): 64 µg/mL (≈ 248 µM); MIC [16]: inactive; MIC (Enterobacter cloacae): inactive; MIC (Micrococcus luteus [17]): inactive; MIC (Escherichia coli): inactive; MIC (Enterococcus faecalis [18]): inactive; MIC (Staphylococcus aureus [19]): inactive; MIC (Cryptococcus neoformans [20]): inactive; MIC (Candida albicans [21]): inactive; MIC (Enterococcus faecalis [22]): inactive
16.5 (≈ 67.6 µM)	21.7 (≈ 88.8 µM)	26.2 (≈ 107 µM)	26.8 (≈ 110 µM)	64 (≈ 262 µM)	COc1cc(O)cc(C(=O)c2ccc(O)cc2)c1	12.1 (≈ 49.5 µM)	31.6 (≈ 129 µM)	26.4 (≈ 108 µM)	MIC (Neisseria gonorrhoeae [23]): 32 µg/mL (≈ 131 µM); MIC [16]: inactive; MIC (Enterobacter cloacae): inactive; MIC (Micrococcus luteus [30]): inactive; MIC (Escherichia coli): inactive; MIC (Enterococcus faecalis [18]): inactive; MIC (Staphylococcus aureus [19]): inactive; MIC (Cryptococcus neoformans [20]): inactive; MIC (Candida albicans [21]): inactive
